Measurements gathered from unrelated publications.
Protocols differ between the studies behind these lines.
Target: Epithelial discoidin domain-containing receptor 1 (DDR1, Homo sapiens, UniProt Q08345)

SMILES | assay | conditions | remaining binding [%]
O=C(c1ccc(Nc2nccc(-c3cc4ccccc4s3)n2)cc1)N1CCC(N2CCCC2)CC1 | binding, competition with immobilised ligand | 1 µM | 2.1
C[C@@H](c1ccc(-n2cnc3c(N)ncnc32)cc1)N1CCc2nn(C)c(Cc3ccccc3)c2C1=O | binding, competition with immobilised ligand | 0.1 µM | 8.9
O=C(c1ccc(Nc2ncc(Cl)c(-c3ccc(Cl)s3)n2)cc1)N1CCC(N2CCCC2)CC1 | binding, competition with immobilised ligand | 1 µM | 12
CNC(=O)c1ccc(Nc2ncc(C(F)(F)F)c(NCc3nccnc3N(C)S(C)(=O)=O)n2)cc1 | cell-free assay, competition with immobilised ligand | 0.1 µM | 100
CNC(=O)[C@@H]1CC[C@@H](n2c(-c3ccc4cnccc4c3)nc3ccc(C(=O)NCc4cccc(C(N)=O)c4)cc32)C1 | binding, competition with immobilised ligand | 1 µM | 100
O=C(NCC1CCOCC1)c1n[nH]cc1NC(=O)c1c(F)cccc1F | binding, competition with immobilised ligand | 1 µM | 100
CN(C)c1ncc(F)c(-c2cnn3ncccc23)n1 | binding | 1 µM | 89
COc1cnc(Nc2cccc(S(N)(=O)=O)c2)nc1N1CCN(c2ccccc2)CC1 | binding, competition with immobilised ligand | 1 µM | 93
F[C@@H]1CCN(c2nccc(-c3cnn4ncccc34)n2)C1 | binding | 1 µM | 83
CS(=O)(=O)N1CCCC(NC(=O)[C@H](CCC2CCCCC2)NC(=O)c2ccc(CNc3ncnc4c3nnn4-c3ccccc3)cc2)C1 (some centres unmarked) | cell-free assay, competition with immobilised ligand | 0.1 µM | 89
c1cncc(-c2cccc(Nc3nccc(NC4CCCCC4)n3)c2)c1 | binding, competition with immobilised ligand | 10 µM | 27
Cc1cnc(Nc2ccc(C(=O)N3CCC(N4CCCC4)CC3)cc2)nc1-c1cc2ccccc2s1 | binding, competition with immobilised ligand | 1 µM | 0.1
Cc1cc(NC(=O)c2cccc(S(F)(F)(F)(F)F)c2)cc(-n2ccn3nc(-c4cccnc4)cc23)c1 | cell-free assay, competition with immobilised ligand | 1 µM | 0
COc1ccnn2ncc(-c3ccnc(N(C)C)n3)c12 | binding | 1 µM | 100
CNC(=O)Nc1ccc2c(c1)CC[C@@]21OC(=O)N(CC(=O)N(Cc2ccc(F)cc2)[C@@H](C)C(F)(F)F)C1=O | cell-free assay, competition with immobilised ligand | 1 µM | 100
N[C@@H]1CCN(c2nccc(-c3cnn4ncccc34)n2)C1 | binding | 1 µM | 100
CC(=O)c1c(NS(C)(=O)=O)c2cc(-c3ccc(Cl)cc3)c(-c3ccc(Cl)cc3Cl)nc2n(C)c1=O | cell-free assay, competition with immobilised ligand | 1 µM | 100
c1cnn2ncc(-c3ccnc(N4CCC45COC5)n3)c2c1 | binding | 1 µM | 82
CC(=O)Nc1c(C(C)=O)c(=O)n(C)c2nc(-c3ccc(Cl)cc3Cl)c(-c3ccc(Cl)cc3)cc12 | cell-free assay, competition with immobilised ligand | 1 µM | 100
CN(C)c1nccc(-c2cnn3ncccc23)n1 | binding | 1 µM | 100
